Experimental data pooled from the literature.
Lines come from different studies, so protocols differ.

SMILES | assay | test system | conditions | quantity | value
COc1ccc2c(=O)n(C)c(-c3ccccc3)nc2c1 |  | male Sprague-Dawley rat, lung | oral, 30 mg/kg, 30 min, single dose | concentration | 27.5 ng/g
CCc1cc(OC)c2nccc(N3CCc4c(cc(Cn5ccnc5)cc4-c4cn(C)nc4C(F)(F)F)C3=O)c2c1 |  | male Sprague-Dawley rat, plasma | intravenous, 3 mg/kg | C0 | 1150 ng/mL
COC(=O)[C@H](N)CSSC[C@@H](N)C(=O)OC | chemical stability | rat, plasma |  | half-life | 8.14 min
CCc1cc(-c2noc(-c3cc(OC)nc(C4CCCC4)c3)n2)cc(C)c1OC[C@@H](O)CO |  | Wistar rat, plasma | oral, 10 mg/kg, 24 h, single dose | concentration | 350 ng/mL
COc1cccc(-c2n[nH]c(SCc3ccccn3)n2)c1OC |  | male Sprague-Dawley rat, plasma | oral, 10 mg/kg, 2 h, single dose | concentration | 1160 ng/mL
CCOC(=O)C1=C(C)N/C(=C/c2cc(C)n(-c3ccc(OC)cc3)c2C)C1=O | metabolic stability | mouse, liver microsomes | 1 µM | half-life | 32 min
Oc1c(Br)cc(Cl)c2cccnc12 |  | Sprague-Dawley rat, plasma | intravenous, 2 mg/kg | C0 | 2400 ng/mL
Cc1noc(C)c1Cn1cc(N2C(=O)CN(Cc3cccc(O)c3)C2=O)cn1 |  | male Sprague-Dawley rat, plasma | oral, 10 mg/kg, 4 h | concentration | 2.72 ng/mL
CCOC(=O)C1=C(C)N/C(=C/c2cc(C)n(-c3ccc(CN(C)C)cc3)c2C)C1=O | metabolic stability | mouse, liver microsomes | 1 µM | half-life | 56 min
CCOC(=O)[C@@]12C[C@@H]1[C@@H](n1ccc3c(NC)nc(C#Cc4ccc(Cl)s4)nc31)[C@H](O)[C@@H]2O |  | male Sprague-Dawley rat, plasma | oral, 10 mg/kg, 4 h | concentration | 23.5 ng/mL
CCOC(=O)C1=C(C)N/C(=C/c2cc(C)n(-c3cccc(C(F)(F)F)c3)c2C)C1=O | metabolic stability | mouse, liver microsomes | 1 µM | half-life | 18 min
Cc1noc(C)c1Cn1cc(N2C(=O)N(Cc3cccc(O)c3)C(C)(C)C2=O)cn1 |  | male Sprague-Dawley rat, plasma | oral, 100 mg/kg, 30 min, single dose | concentration | 2.6 ng/mL
CCc1cc(C(=O)NC)c2nccc(N3CCc4c(cc(Cn5ccnc5)cc4-c4cn(C)nc4C(F)(F)F)C3=O)c2c1 |  | male Sprague-Dawley rat, plasma | oral, 50 mg/kg | half-life | 36 min
CCOC(=O)C1=C(C)N/C(=C/c2cc(C)n(-c3ccc(SC)cc3)c2C)C1=O | metabolic stability | mouse, liver microsomes | 1 µM | half-life | 26 min
COc1cc2c3c(n(CCCN4CCOCC4)c(=O)c2cc1OC)-c1cc2c(cc1C3=O)OCO2 |  | female Fischer 344 rat, plasma | intravenous, 12 mg/m², single dose | half-life | 252 min
